High-throughput results (PubChem BioAssay)
A selection: hits, their analogues and other compounds. The true share with any hit is near 2.2%.
Jurkat NFkB inh: lowers PMA/ionomycin-induced NF-kB signal in Jurkat cells. inhibition, % at 4 µM. 330,000 compounds, 0.53% hits. PMA/ionomycin-induced NF-kB luciferase reporter, luminescence; in the data active means inhibition above about 50%
697 NFkB inh: inhibitors of the PMA/ionomycin-induced NF-kB reporter in 697 B cells; 697 B-cell NF-kB luciferase reporter, 16 h; inhibition, % at 4 µM; 330,000 compounds, 0.33% hits; AID 435022; in the data active means inhibition above about 35%
FGF22 binding: shifts melting point of recombinant human FGF22; Q9HCT0; recombinant FGF22 thermal shift, SYPRO orange fluorescence; percent of sucrose octasulfate shift, DMSO zero; activity (Tm shift, normalised), % at 9.99 µM; 340,000 compounds, 1.5% hits;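 active means mean Tm shift, scaled 0 neutral to 100 positive control, at about 1.3% or above, every replicate too, limit read from the data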
Target sequence (Q9HCT0 whole entry, looked up): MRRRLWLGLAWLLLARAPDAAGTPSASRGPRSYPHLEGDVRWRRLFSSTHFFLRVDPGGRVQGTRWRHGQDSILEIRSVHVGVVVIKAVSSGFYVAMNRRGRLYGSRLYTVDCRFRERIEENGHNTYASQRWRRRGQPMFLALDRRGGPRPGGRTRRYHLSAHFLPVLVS
NR2E3 ag-1: activates human NR2E3 receptor; Q9Y5X4; CHO-S Gal4-NCOR/VP16-NR2E3 two-hybrid, luciferase; inhibition of corepressor binding, % at 3.98 µM; 360,000 compounds, 0.35% hits;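 active means inhibition above the mean of all tested compounds plus 3 SD, cut at about 70% in these data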;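 further: 0% = DMSO with NR2E3 transfected cells and 100% = cells lacking NR2E3 construct; higher means lower luciferase signal from less NR2E3 corepressor binding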
Target sequence (Q9Y5X4 whole entry, looked up, the tested form may be a part): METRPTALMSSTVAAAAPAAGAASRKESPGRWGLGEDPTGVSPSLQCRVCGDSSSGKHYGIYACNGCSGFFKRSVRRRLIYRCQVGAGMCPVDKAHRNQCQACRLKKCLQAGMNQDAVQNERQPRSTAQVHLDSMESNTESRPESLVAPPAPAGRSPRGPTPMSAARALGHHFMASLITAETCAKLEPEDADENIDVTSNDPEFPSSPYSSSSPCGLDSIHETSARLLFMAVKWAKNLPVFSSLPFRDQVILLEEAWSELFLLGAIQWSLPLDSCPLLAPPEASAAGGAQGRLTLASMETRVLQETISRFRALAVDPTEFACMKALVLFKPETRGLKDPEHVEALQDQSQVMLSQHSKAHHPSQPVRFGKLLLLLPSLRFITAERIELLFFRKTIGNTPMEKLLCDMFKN
NR2E3 ag-2: NR2E3 (human) agonism. GST-NR2E3/biotin-RetCOR TR-FRET, 1536-well. inhibition of corepressor binding, % at 4.78 µM. 320,000 compounds, 0.12% hits. AID 2300;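 active means percent inhibition above the cutoff of mean plus 3 SD of all tested compounds, set per screening campaign, cut at about 20% in these data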;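 further: 0% = DMSO wells and 100% = biotin wells as full block of FRET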
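Material – GST-tagged NR2E3 plus biotinylated RetCOR corepressor · Quantity – NR2E3 fusion 1.35 nM · Times – 5 h incubation at 4 °C · Medium – pH 7.5 Tris-based buffer · Technique – TR-FRET, Eu(K)-anti-GST donor, streptavidin-D2 acceptor, ex 340, em 617/671 nm · Benchmarks – high control biotin, low control 0.6% DMSO · Format – 1536-well plates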
miR-122 sensor: inhibitors of miR-122 in Huh7 cells; Huh7 miR-122 Renilla luciferase sensor, 48 h; neutral wells = 0, positive control = 100; activation (reporter increase), % at 12.5 µM; 340,000 compounds, 0.3% hits; AID 602342;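 active means mean replicate activation score at least 90 and every replicate individually at or above 90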;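 further: higher luciferase means less miR-122 activity so hits act as miR-122 inhibitors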
* marks the source's active call; other numbers are inactive results; nt = not tested or not shown; ! = a repeat was not active; [ ] = remark or other dose.

SMILES	Jurkat NFkB inh	697 NFkB inh	FGF22 binding	NR2E3 ag-1	NR2E3 ag-2	miR-122 sensor
COc1ccc(-c2cc(=O)oc3cc(OC(C)C(=O)NCc4ccccn4)ccc23)cc1 (stereo not given)	10	8	49*	-11	-4	0
O=C(COC(=O)c1cccnc1)Nc1ccc2c(c1)OCO2	7	13	43*	4	1	nt
O=C1CN(S(=O)(=O)c2cccc(F)c2)C[C@H]2[C@@H](c3ccc(C4=CCCC4)cc3)[C@H](CO)N12	nt	nt	0	nt	nt	nt
CC(=NNC(=S)N1CCN(c2ccccn2)CC1)c1ccccn1	nt	nt	0	4	nt	0
CCO[C@H]1OC(C(=O)O)=C[C@@H](c2ccc3c(c2)OCO3)[C@@H]1CCCO	-6	9	44*!	-2	2	-4
O=C(C[C@H]1C=C[C@H](NC(=O)Nc2ccc(F)cc2)[C@@H](CO)O1)NCc1ccccn1	nt	nt	0	nt	nt	nt
O=C(/C=C/c1ccco1)Nc1ccc(-c2nc3ccccc3[nH]2)cc1	nt	nt	nt	-39	-5	101*
Nc1cc(Cl)nc(N/N=C/c2ccccc2[N+](=O)[O-])n1	-54	-60	nt	-87	4	3
Cc1onc(-c2c(F)cccc2Cl)c1C(=O)OCC(=O)NC(=O)NCC(C)C	-15	20	43*	-15	-2	nt
CCO[C@H]1OC(C(=O)NCc2nc3ccccc3[nH]2)=C[C@@H](c2ccccc2)[C@@H]1CCCO	6	15	0	20	2	-5
COc1cccc(CN2CCCCN3[C@@H](CO)[C@@H](c4ccc(C#Cc5cccnc5)cc4)[C@@H]3C2)c1	nt	nt	nt	nt	nt	-2[16.7 µM]
CCOc1ccc(/C=C/C(=O)CCC(=O)O)cc1	-12	-96	43*	-80	2	-2
CCOC(=O)Cc1csc(NC(=O)CCSc2ccccc2)n1	-4	4	2.5*	5	6	-1
COCCNC(=O)c1noc2c1CCc1cc(OC)ccc1-2	-66	-41	nt	-127	-1	-3
CCOC(=O)C1=CC[C@@H](c2ccc([N+](=O)[O-])cc2)N(S(=O)(=O)c2ccc(C)cc2)[C@H]1c1ccccc1	nt	nt	0	-18	nt	-1
Cc1ccccc1S(=O)(=O)N1C[C@H](O)COC[C@H]2O[C@@H](CC(=O)O)CC[C@@H]21	nt	nt	0	nt	nt	0[16.7 µM]
Cc1ccc(OCCOC(=O)c2c(-c3ccccc3)noc2C)cc1	34	-11	0	-26	6	16
O=C1NCCN(Cc2ccc(Cl)c(F)c2)C1CC(=O)N1CCCO1 (stereo not given)	-23	-31	43*	29	3	nt
c1ccn2cc(-c3ccc4c(c3)OCCO4)nc2c1	-88	-91	43*	-107	4	nt
Cc1cc(C)c(S(=O)(=O)NCCCn2ccnc2)cc1C	-6	-10	0	-6	1	129*
COCCCNC(=S)NC1CC2CCC(C1)N2Cc1ccccc1 (stereo not given)	-2	14	43*	8	4	nt
O=c1c2c(-c3ccccc3)csc2ncn1/N=C/c1ccc(O)c([N+](=O)[O-])c1	-1	-1	44*	3	-1	nt
Cc1noc(C)c1NC(=O)Nc1ccc2c(c1)C(=O)N(C)[C@@H]1CC[C@H](CC(=O)NCc3ccc(Cl)cc3)O[C@H]1CO2	nt	nt	0	nt	nt	nt
O=C(CCN1C(=O)/C(=C\c2ccc(F)cc2)SC1=S)Nc1ccc(O)cc1	1	-32	0	-1	3	1
CC(C)(C)NC(=O)NC(=O)CN1CCN(C(c2ccccc2)c2ccccc2)CC1	-18	-46	43*	-5	-2	-2
SMILES	Jurkat NFkB inh	697 NFkB inh	FGF22 binding	NR2E3 ag-1	NR2E3 ag-2	miR-122 sensor
O=C1c2ccccc2NC2(CCCC2)N1NS(=O)(=O)c1ccccc1	13	11	0	-22	3	-3
Cc1ccc(C)c(S(=O)(=O)NC(C)CCc2ccccc2)c1 (stereo not given)	-6	-10	0	8	2	193*
CC(C)Cc1nc2ccccc2n1CCc1ccccc1	-17	4	43*	-25	2	nt
Cc1c(NC(=O)COc2cccc(Cl)c2Cl)c(=O)n(-c2ccccc2)n1C	3	12	43*	-7	0	nt
C[C@@H]1CCCCO[C@@H](CN(C)C(=O)CCC(F)(F)F)[C@@H](C)CN([C@H](C)CO)C(=O)c2cc(NC(=O)CCCCCC(=O)Nc3ccccc3N)ccc2O1	nt	nt	0	nt	nt	3[16.7 µM]
Cc1ccc(CN2C(=O)C(C)(C)Oc3ccc(C(=O)N4CCCCC4)cc32)cc1	11	-39	nt	-4	3	318*
CC(=O)N[C@H]1C=C[C@H](CC(=O)NCC2CCCCC2)O[C@H]1CO	nt	nt	0	nt	nt	nt
COc1ccc(CC(=O)NNC(=O)CCC(=O)Nc2cc(C)ccc2C)cc1	-6	16	44*	4	1	nt
Cc1nnc(SCC(=O)NC(=O)Nc2ccc3c(c2)OCCO3)s1	-3	-1	43*	-47	4	nt
COc1ccc(NC(=O)N(C)C[C@H]2Oc3ccc(NC(=O)NC(C)C)cc3CC(=O)N([C@H](C)CO)C[C@@H]2C)cc1	nt	nt	0	nt	nt	12[16.7 µM]
O=c1cnnc(N/N=C/c2c[nH]c3ccccc23)[nH]1	-15	-9	43*	8	-3	-2
CN(C)Cc1cn(CC[C@H]2CC[C@@H](NC(=O)Cc3cccnc3)[C@@H](CO)O2)nn1	nt	nt	0	nt	nt	nt
CNC(=S)NCCc1ccc(OC)cc1	-4	2	43*	-10	0	nt
O=C(Nc1ccc(Cl)cn1)c1ccccc1[N+](=O)[O-]	9	7	43*	-26	0	40
C[C@H](O)C#Cc1cnc2c(c1)C(=O)N([C@@H](C)CO)C[C@H](C)[C@H](CN(C)C(=O)Nc1ccc(C(F)(F)F)cc1)O2	nt	nt	0	nt	nt	nt
NC(=O)c1ccc(NC(=O)c2cncn2-c2ccccc2)cc1	-17	-5	0	-10	-3	4
C=CCNC(=O)CC1C(=O)NCCN1Cc1ccc(-c2ccccc2)cc1 (stereo not given)	3	3	43*	13	1	nt
O=C(N[C@@H]1C=C[C@@H](CC(=O)N2CCc3ccccc3C2)O[C@H]1CO)C1CC1	nt	nt	0	nt	nt	nt
CCc1nnc(NC(=O)c2ccc(NS(=O)(=O)c3ccccc3)cc2)s1	-7	-11	nt	1	1	212*
N/C(=N\OC(=O)/C=C/c1ccccc1)c1cccnc1	-27	-39	43*	-96	2	nt
N#CC1(Nc2ccc(C(=O)O)cc2)CCCC1	nt	nt	0	-4	nt	nt
